The source of these data is ChEMBL document CHEMBL2203112, “Synthesis, evaluation of anti-HIV-1 and anti-HCV activity of novel 2',3'-dideoxy-2',2'-difluoro-4'-azanucleosides” (Bioorg Med Chem, 2012).

Active and inactive are the calls of the source. The calls are words filed in the database; no cut-off is given here.

The IC50 is the midpoint of a concentration-inhibition curve. Usually EC50 stands for the concentration giving half of the maximal effect. What is called EC90 is the concentration at which the effect reaches the 90% level.

Test [1] relates to Vero. Put plainly: Cytotoxicity against african green monkey Vero cells. The test is classed as cell-based. Conditions: Chlorocebus sabaeus. In a few lines: (§1)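 Cytotoxicity measured in lymphocytic CEM cells and in Vero (African green monkey kidney) cells; expressed as IC50 (μM).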
Test [2] has as its system CCRF-CEM. Put plainly: Cytotoxicity against human CEM cells. Format: cell-based. In a few lines: as §1
Test [3] concerns PBMC. Put plainly: Cytotoxicity against human PBMC. Format: cell-based. In a few lines:
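Cytotoxicity measured in uninfected, phytohemagglutinin-stimulated human PBM cells; expressed as IC50 (μM).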

Test [4] has as its system Human immunodeficiency virus 1. Put plainly: Antiviral activity against HIV1 LAI infected in human PBMC assessed as inhibition of viral replication. Particulars: Human immunodeficiency virus 1, LAI. The test is classed as functional, organism-based.
The subject of test [5] is Hepatitis C virus. Put plainly: Antiviral activity against HCV assessed as inhibition of viral replication at 10 uM. Format: functional, organism-based. Conditions: Hepacivirus hominis. In a few lines: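 HCV replicon assay with a single test concentration of 10 μM; 2′-C-Me-cytidine served as positive control.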

In the case of `CC(C)(C)OC(=O)N1C(n2cnc3ncnc(Cl)c32)C(F)(F)C[C@H]1CO` (single isomer, unassigned; 28) [listing 1 of 2 here], the IC50 in test [1], in test [2] and in test [3] was > 100 µM throughout. Besides, the EC50 in test [4] was > 100 µM. The EC90 in test [4] is > 100 µM.

Turning to `CC(C)(C)OC(=O)N1C(n2cnc3ncnc(Cl)c32)C(F)(F)C[C@H]1CO` (single isomer, unassigned; 29) [listing 1 of 2 here], in test [5], the inhibition entry is “inactive”.

Turning to `CC(C)(C)OC(=O)N1[C@H](CO)CC(F)(F)[C@@H]1n1cc(F)c(=O)[nH]c1=O`, the inhibition entry in test [5] was “inactive”. For the same compound, the IC50 was > 100 µM in test [1], > 100 µM in test [2] and 28.2 µM in test [3]. The concentration for a half-maximal effect (EC50) in test [4] was 44.5 µM. For the same compound, in test [4], the EC90 worked out at 90.8 µM.

`CC(C)(C)OC(=O)N1C(n2cnc3ncnc(N)c32)C(F)(F)C[C@H]1CO` (single isomer, unassigned; 33) [listing 1 of 2 here]: the inhibition result in test [5] is “inactive”.

As to `Cc1cn([C@H]2C[C@H](N=[N+]=[N-])[C@@H](CO)O2)c(=O)[nH]c1=O` [ZIDOVUDINE], in test [5], the inhibition entry is “inactive”. In test [3], the IC50 was > 100 µM. Also, in test [4], the EC90 was determined as 0.0027 µM.

`CC(C)(C)OC(=O)N1C(n2cnc3c(N)ncnc32)C(F)(F)C[C@H]1CO` (single isomer, unassigned; 31) [listing 1 of 2 here]: the inhibition result in test [5] is “inactive”.

Regarding `CC(C)(C)OC(=O)N1C(n2cnc3c(Cl)ncnc32)C(F)(F)C[C@H]1CO` (single isomer, unassigned; 27) [listing 1 of 2 here], the IC50 in test [1] is > 100 µM; in test [2], 38.1 µM; in test [3] it was 58.1 µM. The EC50 in test [4] was 64.5 µM. The EC90 in test [4] was > 100 µM.

Consider `CC(C)(C)OC(=O)N1C(n2cnc3c(Cl)ncnc32)C(F)(F)C[C@H]1CO` (single isomer, unassigned; 26) [listing 1 of 2 here], for which the inhibition entry in test [5] was “inactive”.

`CC(C)(C)OC(=O)N1C(n2cnc3ncnc(N)c32)C(F)(F)C[C@H]1CO` (single isomer, unassigned; 32) [listing 1 of 2 here]: in test [5], the inhibition result was “inactive”.

For `CC(C)(C)OC(=O)N1C(n2cnc3ncnc(Cl)c32)C(F)(F)C[C@H]1CO` (single isomer, unassigned; 28) [listing 2 of 2 here], the inhibition entry in test [5] was “inactive”.

As for `CC(C)(C)OC(=O)N1C(n2cnc3c(Cl)ncnc32)C(F)(F)C[C@H]1CO` (single isomer, unassigned; 27) [listing 2 of 2 here], in test [5], the inhibition entry was “inactive”.

Take `CC(C)(C)OC(=O)N1C(n2cnc3ncnc(N)c32)C(F)(F)C[C@H]1CO` (single isomer, unassigned; 33) [listing 2 of 2 here]: the IC50 in test [1], in test [2] and in test [3] was > 100 µM throughout. For the same compound, the EC50 in test [4] was > 100 µM. In addition, the EC90 in test [4] is > 100 µM.

In the case of `CC(C)(C)OC(=O)N1C(n2cnc3c(Cl)ncnc32)C(F)(F)C[C@H]1CO` (single isomer, unassigned; 26) [listing 2 of 2 here], the IC50 in test [1] was > 100 µM; in test [2], 57.1 µM; in test [3] it was > 100 µM. Besides, the EC50 in test [4] was > 100 µM. Moreover, the EC90 in test [4] was > 100 µM.

Take `CC(C)(C)OC(=O)N1C(n2cnc3ncnc(Cl)c32)C(F)(F)C[C@H]1CO` (single isomer, unassigned; 29) [listing 2 of 2 here]: the figures for the IC50 in test [1], in test [2] and in test [3] were > 100 µM, 55.4 µM and 59.5 µM, respectively. The EC50 in test [4] was determined as 92.3 µM. In test [4], the EC90 was > 100 µM.

For `CC(C)(C)OC(=O)N1C(n2cnc3c(N)ncnc32)C(F)(F)C[C@H]1CO` (single isomer, unassigned; 30) [listing 1 of 2 here], in test [5], the inhibition entry is “inactive”.

`CC(C)(C)OC(=O)N1[C@H](CO)CC(F)(F)[C@@H]1n1ccc(=O)[nH]c1=O`: the inhibition result in test [5] was “inactive”. The values for the IC50 in test [1], in test [2] and in test [3] were 44.4 µM, > 100 µM and 81.4 µM, respectively. Moreover, in test [4], the EC50 is > 100 µM. Besides, the EC90 in test [4] was > 100 µM.

On to `CC(C)(C)OC(=O)N1C(n2cnc3c(N)ncnc32)C(F)(F)C[C@H]1CO` (single isomer, unassigned; 30) [listing 2 of 2 here], for which the IC50 in test [1], in test [2] and in test [3] was > 100 µM in each case. Further, the EC50 in test [4] was > 100 µM. For the same compound, the 90% effect concentration (EC90) in test [4] is > 100 µM.

`CC(C)(C)OC(=O)N1C(n2cnc3c(N)ncnc32)C(F)(F)C[C@H]1CO` (single isomer, unassigned; 31) [listing 2 of 2 here]: the IC50 in test [1], in test [2] and in test [3] was > 100 µM throughout. In addition, in test [4], the EC50 was > 100 µM. The EC90 in test [4] is > 100 µM.

As to `CC(C)(C)OC(=O)N1C(n2cnc3ncnc(N)c32)C(F)(F)C[C@H]1CO` (single isomer, unassigned; 32) [listing 2 of 2 here], the IC50 in test [1], in test [2] and in test [3] was > 100 µM each time. The EC50 in test [4] was > 100 µM. In addition, the EC90 in test [4] is > 100 µM.

As to `CC(C)(C)OC(=O)N1[C@H](CO)CC(F)(F)[C@H]1n1cc(F)c(=O)[nH]c1=O`, in test [5], the inhibition result is “inactive”. The IC50 in test [1] was > 100 µM; in test [2], > 100 µM; in test [3], 30.5 µM. In test [4], the EC50 turned out to be 36.9 µM. In addition, the EC90 in test [4] turned out to be 75.6 µM.

`CC(C)(C)OC(=O)N1[C@H](CO)CC(F)(F)[C@H]1n1ccc(=O)[nH]c1=O`: in test [5], the inhibition entry is “inactive”. The IC50 in test [1], in test [2] and in test [3] was > 100 µM in each case. Further, the 50% effective concentration (EC50) in test [4] was > 100 µM. The EC90 in test [4] was > 100 µM.
